Results: article PMC4013422 (Chinese Journal of Cancer, 2011)
One block for each compound: values may come before it.

Experiments:
[1] = system: skin lesions (basal cell carcinomas) of Krt6a-cre: Ptch1^neo/neo mice; experiment: Topical treatment of basal cell carcinomas, tumor area by HE/ImageJ; assay type: in vivo, mouse
[2] = Solubility in deionized water
[3] = Plasma half-life from mouse blood samples; assay type: in vivo; settings: intraperitoneal
[4] = system: Hh signaling-dependent motor neuron differentiation (E14Tg2a.4 embryonic stem cells); assay type: cell-based, mouse
Procedure, shortened: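 Mouse E14Tg2a.4 ES cells seeded at 5 × 10^5 cells/mL in ES medium without LIF on ultra-low-adhesion plates for 2 days to form embryoid bodies. Motor neurons induced with retinoic acid 100 nmol/L plus purmorphamine 2.5 µmol/L for 5–7 days, with test compound in the induction medium. Read-outs: Hb9 immunofluorescence, and real-time PCR of Hip, FoxA2, Olig2 and Hb9.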

[5] = system: Hh target genes in skin of Krt6a-cre: Ptch1^neo/neo mice; experiment: Hh target gene expression in treated skin; assay type: in vivo, mouse; settings: Figure 5C
Procedure, shortened: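 Tumour-bearing transgenic mice received test compound in 70% ethanol, applied topically to the abdominal skin daily for 21 days; 70% ethanol on the mid-belly served as control. Skin halves were frozen at –80°C. TRIzol total RNA (1 µg) was reverse-transcribed. Gene-specific probes were used for qPCR, with triplicate CT values analysed by the comparative CT method, normalised to 18S RNA and expressed relative to a calibrator.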

Solubility in water [2]: not water soluble
Compound: 3-Keto-N- (aminoethyl-aminocaproyl-dihydro-cinnamoyl) (KAAD)-Cyc [KAAD-Cyc]
Reduction of tumor area ([1]; KAAD-Cyc (1 µmol/L topical per methods), data not shown): more than half

Compound: CC1=C2C[C@H]3[C@@H](CC=C4C[C@@H](O)CC[C@@]43C)[C@@H]2CC[C@]12O[C@@H]1C[C@H](C)CN[C@H]1[C@H]2C [Cyc, Cyclopamine]
half-life [3]: 1 to 4 h
IC50 ([4]; Mus musculus, Neuron, read-out: IC50, inhibitory activity for Hh signaling-dependent motor neuron differentiation): 300 nM
Effect on motor neuron differentiation / expression of differentiation markers ([4]; compound at 50 nmol/L): no significant effects
Maximum reduction in tumor area ([1]; Cyc treatment group, topical daily for 21 days): less than 5%
Hedgehog target gene expression (HIP and Ptch1), RT-PCR [5]: little effects
